Reference: ChEMBL document CHEMBL1129056, “Synthesis and in vitro evaluation of new wortmannin esters: potent inhibitors of phosphatidylinositol 3-kinase” (J Med Chem, 1996)
≈ marks a conversion by molar mass, not a printed value.

Legend:
CCRF-CEM = experiment: Cytotoxicity in rapidly proliferating CCRF-CEM cell lines after 72 hr exposure; format: functional, Homo sapiens
[1] = Inhibition of Phosphatidylinositol 3-kinase from bovine brain; parameters: species or system Bos taurus
How it was run: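 Purified bovine brain PI 3-kinase with phosphatidylinositol as substrate. Lipid products extracted and separated by TLC with autoradiography. PI-3-P spots scraped and counted by liquid scintillation.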

Row | SMILES | CT50 (CCRF-CEM) | IC50 [1]
1 | CCC(=O)O[C@@H]1C[C@]2(C)C(=O)CC[C@H]2C2=C1[C@]1(C)c3c(coc3C2=O)C(=O)O[C@@H]1COC | 0.2 µg/mL | 0.6 ng/mL (≈ 1.36 nM)
2 | C=CC(=O)O[C@@H]1C[C@]2(C)C(=O)CC[C@H]2C2=C1[C@]1(C)c3c(coc3C2=O)C(=O)O[C@@H]1COC | 0.4 µg/mL | 0.95 ng/mL (≈ 2.16 nM)
3 | COC[C@H]1OC(=O)c2coc3c2[C@@]1(C)C1=C(C3=O)[C@@H]2CCC(=O)[C@@]2(C)C[C@H]1OC(=O)Cc1ccccc1 | 1 µg/mL | 1.53 ng/mL (≈ 3.03 nM)
4 | COC[C@H]1OC(=O)c2coc3c2[C@@]1(C)C1=C(C3=O)[C@@H]2CCC(=O)[C@@]2(C)C[C@H]1OC(C)=O [WORTMANNIN] | 0.9 µg/mL | 1.8 ng/mL (≈ 4.2 nM)
5 | CCC(=O)O[C@@H]1C[C@]2(C)C(O)CC[C@H]2C2=C1[C@]1(C)c3c(coc3C2=O)C(=O)O[C@@H]1COC (some centres undefined) | 0.2 µg/mL | 0.38 ng/mL (≈ 0.855 nM)
6 | COC[C@H]1OC(=O)c2coc3c2[C@@]1(C)C1=C(C3=O)[C@@H]2CCC(=O)[C@@]2(C)C[C@H]1OC(=O)CC(C)C | 0.6 µg/mL | 1.16 ng/mL (≈ 2.47 nM)
7 | COC[C@H]1OC(=O)c2coc3c2[C@@]1(C)C1=C(C3=O)[C@@H]2CCC(=O)[C@@]2(C)CC1=O | 2.8 µg/mL | 1.6 ng/mL (≈ 4.16 nM)
8 | CCC(=O)O[C@@H]1C[C@]2(C)C(OC(C)=O)CC[C@H]2C2=C1[C@]1(C)c3c(coc3C2=O)C(=O)O[C@@H]1COC (some centres undefined) | 3.1 µg/mL | 56.5 ng/mL (≈ 116 nM)
9 | COC[C@H]1OC(=O)c2coc3c2[C@@]1(C)C1=C(C3=O)[C@@H]2CCC(=O)[C@@]2(C)C[C@H]1OC(=O)CCl | 0.7 µg/mL | 1.3 ng/mL (≈ 2.81 nM)
10 | COC[C@H]1OC(=O)c2coc3c2[C@@]1(C)C1=C(C3=O)[C@@H]2CCC(=O)[C@@]2(C)C[C@H]1O | 2 µg/mL | 10 ng/mL (≈ 25.9 nM)
11 | CCCC(=O)O[C@@H]1C[C@]2(C)C(=O)CC[C@H]2C2=C1[C@]1(C)c3c(coc3C2=O)C(=O)O[C@@H]1COC | 0.3 µg/mL | 0.4 ng/mL (≈ 0.876 nM)
12 | CCCCC(=O)O[C@@H]1C[C@]2(C)C(=O)CC[C@H]2C2=C1[C@]1(C)c3c(coc3C2=O)C(=O)O[C@@H]1COC | 0.8 µg/mL | 1.2 ng/mL (≈ 2.55 nM)
